One series has as its system Proteus vulgaris. The series is described as follows: Antibacterial activity against Proteus vulgaris after 24 hrs by twofold broth dilution method. It is filed as functional. Summed up: (§1)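 MIC by NCCLS-recommended twofold broth microdilution, run in triplicate. Strains: B. subtilis ATCC6633, E. coli DH52, M. luteus ATCC4698, P. vulgaris ATCC6896, S. dysenteriae, S. aureus ATCC25923, MRSA N315, C. albicans ATCC76615, C. mycoderma. References were chloromycin, norfloxacin and berberine for bacteria, and fluconazole for fungi.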
(Dilution methods test growth across graded concentrations, often in twofold steps.)

A short description of series [1]: Stability of the compound at pH 6.5 to 8.5 after 30 mins by UV spectrophotometry. It is filed as physicochemical. Conditions: buffer, pH 6.5, 0.5 h; call rule not given here. Put shortly:
(§2)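 Stability followed by UV spectrometry across pH 6.5–8.5 and temperatures 30–80 °C.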

Series [2] deals with Candida. The series can be described thus: Antifungal activity against Candida mycoderma after 24 hrs by twofold broth dilution method. In kind it is functional. Summed up: as §1
In series [3] the test system is Staphylococcus aureus. The series is described as follows: Antibacterial activity against Staphylococcus aureus ATCC 25923 after 24 hrs by twofold broth dilution method. In kind it is functional. Conditions: ATCC 25923, 24 h. Put shortly:
as §1

Series [4] addresses T1, Albumin (Homo sapiens, UniProt P02768). The series is described as follows: Binding affinity to human serum albumin assessed as decrease in fluorescence quenching at 286K by UV-Vis spectroscopy. In kind it is ADME. The following applies: isolated protein. Put shortly: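 Fluorescence of HSA fixed at 1.0 × 10^-5 mol L^-1, titrated with compound in 0.2 × 10^-5 mol L^-1 steps. Excitation 295 nm, emission scanned 300–450 nm, slits 2.5 nm, 1.0 cm quartz cells. Spectra recorded at several temperatures (286, 295, 298, 304, 310 K are cited in places). Data fitted by Stern–Volmer, modified Stern–Volmer and Scatchard equations to give binding constants and site number.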

Series [5] is described as follows: Stability of the compound at 30 to 80 degC after 30 mins by UV spectrophotometry. It is filed as physicochemical. The following applies: 0.5 h. Summed up: as §2
Another series relates to Shigella dysenteriae. The series can be described thus: Antibacterial activity against Shigella dysenteriae after 24 hrs by twofold broth dilution method. It is filed as functional. Summed up:
as §1

Series [6] concerns Candida. The series can be described thus: Ratio of fluconazole MIC to compound MIC for Candida mycoderma. It is filed as functional. Put shortly: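 MICs for the compound and for fluconazole against Candida mycoderma were measured in parallel by twofold broth microdilution in 96-well plates, following NCCLS guidance, in triplicate. The ratio was then taken from the two MICs.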

A further series has as its system Micrococcus luteus. The series can be described thus: Antibacterial activity against Micrococcus luteus ATCC 4698 after 24 hrs by twofold broth dilution method. It is filed as functional. The following applies: ATCC 4698, 24 h. Put shortly: as §1
The target in series [7] is T1, Albumin. The series is described as follows: Binding affinity to human serum albumin by UV-Vis spectrophotometry. In kind it is ADME. The following applies: isolated protein. Put shortly:
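HSA UV–vis absorption spectrum compared with the difference spectrum of HSA–compound complex minus compound at equal concentration; recorded at room temperature in 1.0 cm quartz cells.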

Series [8] relates to Staphylococcus aureus. The series can be described thus: Antibacterial activity against methicillin-resistant Staphylococcus aureus N315 after 24 hrs by twofold broth dilution method. In kind it is functional. The following applies: N315, 24 h. Summed up:
as §1

A short description of series [9]: Solubility of the compound in phosphate buffer at pH 7.5 after 20 hrs by UV spectrophotometry. In kind it is physicochemical. Summed up: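 Phosphate buffer pH 7.5 added to solid; suspension sonicated 10 min, then shaken at room temperature for 20 h and centrifuged. Supernatant concentration read by UV absorbance against a regression calibration curve (278 and 340 nm).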

Series [10] has as its system Bacillus subtilis. The series can be described thus: Antibacterial activity against Bacillus subtilis after 24 hrs by twofold broth dilution method. It is filed as functional. Put shortly: as §1
Series [11] deals with Escherichia coli. The series is described as follows: Antibacterial activity against Escherichia coli DH52 after 24 hrs by twofold broth dilution method. In kind it is functional. Conditions: DH52, 24 h. Put shortly: as §1
Series [12] relates to Pseudomonas aeruginosa. The series is described as follows: Antibacterial activity against Pseudomonas aeruginosa after 24 hrs by twofold broth dilution method. It is filed as functional. Put shortly:
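Twofold broth dilution in 96-well microplates following NCCLS guidance; MIC read as the endpoint; tests run in triplicate.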

A short description of series [13]: Octanol-water partition coefficient, log P of the compound after 24 hrs by UV-Vis spectrophotometry. In kind it is physicochemical.
Series [14] has as its system Pseudomonas aeruginosa. The series can be described thus: Ratio of clinafloxacin MIC to compound MIC for Pseudomonas aeruginosa. In kind it is functional.
The test system of the next series is Candida albicans. The series can be described thus: Antifungal activity against Candida albicans after 24 hrs by twofold broth dilution method. It is filed as functional. Summed up: as §1
Series [15] concerns Staphylococcus aureus. The series can be described thus: Ratio of chloromycin MIC to compound MIC for Staphylococcus aureus ATCC 25923. In kind it is functional.
Series [16] relates to Escherichia coli. The series can be described thus: Ratio of chloromycin MIC to compound MIC for Escherichia coli DH52. It is filed as functional.
Series [17] concerns Bacillus subtilis. The series can be described thus: Ratio of chloromycin MIC to compound MIC for Bacillus subtilis. It is filed as functional.
In series [18] the test system is Staphylococcus aureus. The series can be described thus: Ratio of berberin MIC to compound MIC for Staphylococcus aureus ATCC 25923. In kind it is functional.

T1 sequence (P02768 whole entry): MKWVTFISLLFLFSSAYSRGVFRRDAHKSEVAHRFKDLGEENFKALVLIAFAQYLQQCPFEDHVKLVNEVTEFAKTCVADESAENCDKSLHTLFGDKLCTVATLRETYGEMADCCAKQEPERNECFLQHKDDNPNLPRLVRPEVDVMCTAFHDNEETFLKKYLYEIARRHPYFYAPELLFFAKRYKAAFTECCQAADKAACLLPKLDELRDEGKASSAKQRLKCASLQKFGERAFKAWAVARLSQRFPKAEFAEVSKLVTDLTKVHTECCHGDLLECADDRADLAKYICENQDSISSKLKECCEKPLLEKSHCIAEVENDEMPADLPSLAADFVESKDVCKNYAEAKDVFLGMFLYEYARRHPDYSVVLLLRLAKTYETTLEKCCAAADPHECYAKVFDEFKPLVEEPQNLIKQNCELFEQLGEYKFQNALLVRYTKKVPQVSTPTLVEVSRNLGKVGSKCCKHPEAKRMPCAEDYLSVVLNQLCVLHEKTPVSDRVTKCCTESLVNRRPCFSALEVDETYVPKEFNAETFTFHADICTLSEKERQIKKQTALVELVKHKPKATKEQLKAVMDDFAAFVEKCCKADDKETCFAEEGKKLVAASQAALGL

In general, MIC refers to the least concentration at which growth counts as inhibited. A higher MIC goes with weaker potency. One may read the solubility as the concentration that dissolves in the medium under given conditions. Higher therefore signals much dissolved substance. Usually logP stands for a log measure of how a compound divides between an organic and an aqueous phase. A low value points to lower lipophilicity. For `COc1ccc2cc3[n+](cc2c1OCCN(CCn1cncc1[N+](=O)[O-])Cc1ccc(F)cc1F)CCc1cc2c(cc1-3)OCO2.[Cl-]`, the minimum inhibitory concentration (MIC) against Proteus vulgaris came out at 4 µg/mL; against Candida [2], 1 µg/mL; against Staphylococcus aureus [3], 8 µg/mL; against Shigella dysenteriae it was 4 µg/mL; against Micrococcus luteus it was 8 µg/mL; against Staphylococcus aureus [8], 16 µg/mL. The minimum inhibitory concentration (MIC) with Bacillus subtilis [10] came out at 32 µg/mL; in the series with Escherichia coli [11], 8 µg/mL; with Pseudomonas aeruginosa [12], 8 µg/mL; in the series with Candida albicans, 8 µg/mL. The Stability result in series [1] and in series [5] was “Stable” throughout. The outcome on Albumin [4] and at Albumin [7] was Active. The Ratio in the series with Candida [6] is on record as 4; in the series on Pseudomonas aeruginosa [14] it was 2. Further, the concentration in solution in series [9] (solubility at 20 h) was 98.1 µg/mL. This compound also registered a lipophilicity (logP) at 24 h in series [13] of 0.52.

In the case of `COc1ccc2cc3[n+](cc2c1OCCN(CCn1cncc1[N+](=O)[O-])Cc1ccccc1Cl)CCc1cc2c(cc1-3)OCO2.[Cl-]`, the Ratio with Staphylococcus aureus [15] is on record as 8; in the series on Escherichia coli [16] it was 4; with Bacillus subtilis [17], 4; in the series with Staphylococcus aureus [18], 8. Moreover, the minimum inhibitory concentration (MIC) against Proteus vulgaris was found to be 16 µg/mL; against Candida [2], 32 µg/mL; in the series on Staphylococcus aureus [3] it was 2 µg/mL; in the series on Shigella dysenteriae it was 8 µg/mL; against Micrococcus luteus it was 32 µg/mL; against Staphylococcus aureus [8], 8 µg/mL. Also, the minimum inhibitory concentration (MIC) in the series with Bacillus subtilis [10] was 4 µg/mL; against Escherichia coli [11] it was 4 µg/mL; in the series on Pseudomonas aeruginosa [12] it was 8 µg/mL; against Candida albicans it was 4 µg/mL. In addition, the Stability entry in series [1] and in [5] was “Stable” throughout. This compound had a solubility at 20 h in series [9] of 86.4 µg/mL. Besides, the lipophilicity (logP) at 24 h in series [13] is 0.56.

(Values after ChEMBL document CHEMBL2401717, “Synthesis and bioactive evaluation of novel hybrids of metronidazole and berberine as new type of antimicrobial agents and their transportation behavior by human serum albumin” (Bioorg Med Chem, 2013).)
